Measurements: ChEMBL document CHEMBL4689842, “EUbOPEN Chemogenomics Library wave 1” (2021)

Test system: U2OS
Assay: Multiplex assay against U2OS
Format: toxicity, cell-based
Settings: human
Summary of the method: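 Four dyes were applied at seeding to live cells: Hoechst33342, BioTracker Green Microtubule Cytoskeleton Dye, MitoTracker Red and Annexin V Alexa Fluor 680. Imaging after compound addition used a CQ1 microscope at 37°C and 5% CO2. CellPathfinder machine-learning gating then sorted cells into Hoechst high-intensity objects or normal cells, normal cells into healthy, pyknosed or fragmented nuclei, and pyknosed cells into mitotic or apoptotic, with tubulin, mitochondrial-mass and membrane-permeability phenotypes given as per cents of healthy-nucleus cells.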

[1] = 12 h, 1 µM, compound concentration 1 uM, replicate 1
[2] = 12 h, 1 µM, compound concentration 1 uM, replicate 2
[3] = 12 h, 10 µM, compound concentration 10 uM, replicate 1
[4] = 12 h, 10 µM, compound concentration 10 uM, replicate 2
[5] = 24 h, 1 µM, compound concentration 1 uM, replicate 1
[6] = 24 h, 1 µM, compound concentration 1 uM, replicate 2
[7] = 24 h, 10 µM, compound concentration 10 uM, replicate 1
[8] = 24 h, 10 µM, compound concentration 10 uM, replicate 2
[9] = 48 h, 1 µM, compound concentration 1 uM, replicate 1
[10] = 48 h, 1 µM, compound concentration 1 uM, replicate 2
[11] = 48 h, 10 µM, compound concentration 10 uM, replicate 1
[12] = 48 h, 10 µM, compound concentration 10 uM, replicate 2

**Q.** Which results are given for `O=C1NC(=O)C(c2cnc3ccccn23)=C1c1cn2c3c(cc(F)cc13)CN(C(=O)N1CCCCC1)CC2` [LY-2090314]?
**A.** Population Apoptotic (%) [1]: 37%; Population Fragmented Nuclei (%) [1]: 8%; Population Healthy Nuclei (%) [1]: 74%; Population Hoechst High Intensity Objects (%) [1]: 8%; Population Membrane Permeable-Phenotype (%) [1]: 5%; Population Mitochondria Different-Phenotype (%) [1]: 31%; Population Mitotic Cells (%) [1]: 62%; Population Normal (%) [1]: 91%; Population Pyknosed Nuclei (%) [1]: 17%; Population Tubulin-Different-Phenotype (%) [1]: 38%; Total Cell Count [1]: 121; Population Apoptotic (%) [2]: 80%; Population Fragmented Nuclei (%) [2]: 3%; Population Healthy Nuclei (%) [2]: 87%; Population Hoechst High Intensity Objects (%) [2]: 12%; Population Membrane Permeable-Phenotype (%) [2]: 6%; Population Mitochondria Different-Phenotype (%) [2]: 16%; Population Mitotic Cells (%) [2]: 20%; Population Normal (%) [2]: 87%; Population Pyknosed Nuclei (%) [2]: 9%; Population Tubulin-Different-Phenotype (%) [2]: 22%; Total Cell Count [2]: 85; Population Apoptotic (%) [3]: 60%; Population Fragmented Nuclei (%) [3]: 13%; Population Healthy Nuclei (%) [3]: 73%; Population Hoechst High Intensity Objects (%) [3]: 18%; Population Membrane Permeable-Phenotype (%) [3]: 44%; Population Mitochondria Different-Phenotype (%) [3]: 95%; Population Mitotic Cells (%) [3]: 40%; Population Normal (%) [3]: 81%; Population Pyknosed Nuclei (%) [3]: 13%; Population Tubulin-Different-Phenotype (%) [3]: 99%; Total Cell Count [3]: 153; Population Apoptotic (%) [4]: 100%; Population Fragmented Nuclei (%) [4]: 9%; Population Healthy Nuclei (%) [4]: 74%; Population Hoechst High Intensity Objects (%) [4]: 10%; Population Membrane Permeable-Phenotype (%) [4]: 40%; Population Mitochondria Different-Phenotype (%) [4]: 96%; Population Mitotic Cells (%) [4]: 0%; Population Normal (%) [4]: 89%; Population Pyknosed Nuclei (%) [4]: 16%; Population Tubulin-Different-Phenotype (%) [4]: 96%; Total Cell Count [4]: 63; Population Apoptotic (%) [5]: 36%; Population Fragmented Nuclei (%) [5]: 13%; Population Healthy Nuclei (%) [5]: 64%; Population Hoechst High Intensity Objects (%) [5]: 3%; Population Membrane Permeable-Phenotype (%) [5]: 3%; Population Mitochondria Different-Phenotype (%) [5]: 21%; Population Mitotic Cells (%) [5]: 63%; Population Normal (%) [5]: 96%; Population Pyknosed Nuclei (%) [5]: 21%; Population Tubulin-Different-Phenotype (%) [5]: 25%; Total Cell Count [5]: 124; Population Apoptotic (%) [6]: 80%; Population Fragmented Nuclei (%) [6]: 4%; Population Healthy Nuclei (%) [6]: 87%; Population Hoechst High Intensity Objects (%) [6]: 13%; Population Membrane Permeable-Phenotype (%) [6]: 7%; Population Mitochondria Different-Phenotype (%) [6]: 22%; Population Mitotic Cells (%) [6]: 20%; Population Normal (%) [6]: 86%; Population Pyknosed Nuclei (%) [6]: 8%; Population Tubulin-Different-Phenotype (%) [6]: 18%; Total Cell Count [6]: 82; Population Apoptotic (%) [7]: 71%; Population Fragmented Nuclei (%) [7]: 20%; Population Healthy Nuclei (%) [7]: 59%; Population Hoechst High Intensity Objects (%) [7]: 18%; Population Membrane Permeable-Phenotype (%) [7]: 62%; Population Mitochondria Different-Phenotype (%) [7]: 98%; Population Mitotic Cells (%) [7]: 28%; Population Normal (%) [7]: 81%; Population Pyknosed Nuclei (%) [7]: 19%; Population Tubulin-Different-Phenotype (%) [7]: 100%; Total Cell Count [7]: 171; Population Apoptotic (%) [8]: 81%; Population Fragmented Nuclei (%) [8]: 11%; Population Healthy Nuclei (%) [8]: 64%; Population Hoechst High Intensity Objects (%) [8]: 4%; Population Membrane Permeable-Phenotype (%) [8]: 37%; Population Mitochondria Different-Phenotype (%) [8]: 96%; Population Mitotic Cells (%) [8]: 18%; Population Normal (%) [8]: 95%; Population Pyknosed Nuclei (%) [8]: 24%; Population Tubulin-Different-Phenotype (%) [8]: 96%; Total Cell Count [8]: 72; Population Apoptotic (%) [9]: 55%; Population Fragmented Nuclei (%) [9]: 15%; Population Healthy Nuclei (%) [9]: 63%; Population Hoechst High Intensity Objects (%) [9]: 3%; Population Membrane Permeable-Phenotype (%) [9]: 7%; Population Mitochondria Different-Phenotype (%) [9]: 22%; Population Mitotic Cells (%) [9]: 44%; Population Normal (%) [9]: 96%; Population Pyknosed Nuclei (%) [9]: 21%; Population Tubulin-Different-Phenotype (%) [9]: 12%; Total Cell Count [9]: 117; Population Apoptotic (%) [10]: 72%; Population Fragmented Nuclei (%) [10]: 8%; Population Healthy Nuclei (%) [10]: 79%; Population Hoechst High Intensity Objects (%) [10]: 7%; Population Membrane Permeable-Phenotype (%) [10]: 11%; Population Mitochondria Different-Phenotype (%) [10]: 17%; Population Mitotic Cells (%) [10]: 27%; Population Normal (%) [10]: 92%; Population Pyknosed Nuclei (%) [10]: 12%; Population Tubulin-Different-Phenotype (%) [10]: 19%; Total Cell Count [10]: 82; Population Apoptotic (%) [11]: 95%; Population Fragmented Nuclei (%) [11]: 33%; Population Healthy Nuclei (%) [11]: 39%; Population Hoechst High Intensity Objects (%) [11]: 20%; Population Membrane Permeable-Phenotype (%) [11]: 68%; Population Mitochondria Different-Phenotype (%) [11]: 93%; Population Mitotic Cells (%) [11]: 5%; Population Normal (%) [11]: 79%; Population Pyknosed Nuclei (%) [11]: 26%; Population Tubulin-Different-Phenotype (%) [11]: 100%; Total Cell Count [11]: 221; Population Apoptotic (%) [12]: 83%; Population Fragmented Nuclei (%) [12]: 12%; Population Healthy Nuclei (%) [12]: 72%; Population Hoechst High Intensity Objects (%) [12]: 11%; Population Membrane Permeable-Phenotype (%) [12]: 48%; Population Mitochondria Different-Phenotype (%) [12]: 89%; Population Mitotic Cells (%) [12]: 16%; Population Normal (%) [12]: 88%; Population Pyknosed Nuclei (%) [12]: 15%; Population Tubulin-Different-Phenotype (%) [12]: 89%; Total Cell Count [12]: 93
